Measured values from different studies.
Each line is one published result; the experiments were not run side by side.
Read-out: cell growth or viability

| Compound | cell line | assay | conditions | IC50 |
| --- | --- | --- | --- | --- |
| CC(C)(C)c1cnc(CSc2cnc(NC(=O)C3CCN(C(=O)CCCCCCCCCN4Cc5cc6c(cc5C4)C(=O)N(C4CCC(=O)NC4=O)C6=O)CC3)s2)o1 (centres unmarked) | TC-71 | MTT | 72 h | 71.7 nM |
| O=C1CCCC2=C1C(c1c(C(=O)O)[nH]c3ccccc13)c1c(ccc3ccccc13)O2 (centres unmarked) | 3T3-L1 | MTT | 72 h | 24.1 µg/mL |
| CC(C)(C)c1cnc(CSc2cnc(NC(=O)C3CCN(C(=O)CCCCCCCCCCN4Cc5cc6c(cc5C4)C(=O)N(C4CCC(=O)NC4=O)C6=O)CC3)s2)o1 (centres unmarked) | TC-71 | MTT | 72 h | 71.8 nM |
| Cc1cc2c(C(N)=O)cccc2n1-c1nc2c(c(OCc3ccccc3)n1)CCCN2 | RPMI-8226 | ATP luminescence | 72 h | 4500 nM |
| CC(C)(C)NS(=O)(=O)c1cccc(C(=O)N2CC3(CCC4(CC4)CC3)c3cc(NS(C)(=O)=O)ccc32)c1 | OVCAR-3 | – | 7 days | 11 nM |
| O=C(O)c1ccc(NCc2ccc(Cl)cc2)cc1 | NCI-H69 | resazurin | 72 h | > 100000 nM |
| Cc1cc2c(C(N)=O)nccc2n1-c1nc2c(c(NCc3ccccc3)n1)CCCN2 | RPMI-8226 | ATP luminescence | 72 h | 4900 nM |
| CC(C)(C)c1cnc(CSc2cnc(NC(=O)C3CCN(C(=O)CCCCN4Cc5cc6c(cc5C4)C(=O)N(C4CCC(=O)NC4=O)C6=O)CC3)s2)o1 (centres unmarked) | TC-71 | MTT | 72 h | 13 nM |
| Cc1cc2c(C(N)=O)cccc2n1-c1nc2c(c(NCc3ccccc3O)n1)CCCN2 | RPMI-8226 | ATP luminescence | 72 h | 9800 nM |
| CSc1ccc(CNc2ccc(C(=O)O)cc2)cc1 | NCI-H69 | resazurin | 72 h | > 100000 nM |
| Cc1cc2c(C(=O)O)cccc2n1-c1nc2c(c(NCc3ccccc3)n1)CCCN2 | RPMI-8226 | ATP luminescence | 72 h | 800 nM |
| COc1cc(CNc2ccc(C(=O)O)cc2)ccc1O | NCI-H69 | resazurin | 72 h | > 100000 nM |
| Cc1cc2c(C(N)=O)cccc2n1-c1nc2c(c(NCc3ccccn3)n1)CCCN2 | RPMI-8226 | ATP luminescence | 72 h | 1400 nM |
| CC(C)(C)c1cnc(CSc2cnc(NC(=O)C3CCN(C(=O)CCCCCCCN4Cc5cc6c(cc5C4)C(=O)N(C4CCC(=O)NC4=O)C6=O)CC3)s2)o1 (centres unmarked) | TC-71 | MTT | 72 h | 8.52 nM |
| COc1cccc(CNc2ccc(C(=O)O)cc2)c1O | NCI-H69 | resazurin | 72 h | > 100000 nM |
| CC(C)(C)c1cnc(CSc2cnc(NC(=O)C3CCN(C(=O)CCOCCN4Cc5cc6c(cc5C4)C(=O)N(C4CCC(=O)NC4=O)C6=O)CC3)s2)o1 (centres unmarked) | TC-71 | MTT | 72 h | 8.93 nM |
| O=C(O)c1ccc(NCc2cccc(C(F)(F)F)c2)cc1 | NCI-H69 | resazurin | 72 h | > 100000 nM |
| CC(C)(C)c1cnc(CSc2cnc(NC(=O)C3CCNCC3)s2)o1 | TC-71 | MTT | 72 h | 48.9 nM |
| COc1ccc(CNc2ccc(C(=O)O)cc2)cc1 | NCI-H69 | resazurin | 72 h | > 100000 nM |
| Cc1cc2c(C(N)=O)cccc2n1-c1nc2c(c(NCc3ccccc3)n1)CCCN2 | RPMI-8226 | ATP luminescence | 72 h | 900 nM |
